Data as given in publication PMC10008514 (Chemical communications (Cambridge, England), 2023).
“Also recorded” adds a separate entry of the source. Where two headings read alike, the source gives them in different places.

Key:
hCAII = conditions: read-out: Ki hCAII; reported inhibitor; cited from earlier work
[1] = Reaction with L-cysteine methyl ester; format: physicochemical; conditions: equimolar 13, 24 h, 10% acetonitrile 90% water, pH 7.4, 1.25 mM
Outline: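 Test compound and L-cysteine methyl ester were mixed in equimolar amounts at a final concentration of 1.25 mM. The solvent was 10% acetonitrile and 90% water at pH 7.4. The mixture was incubated for 24 h before analysis.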

[2] = biological target: human carbonic anhydrase II (hCAII) (Homo sapiens, UniProt P00918); experiment: hCAII inhibition assay; format: biochemical
Reactivity with DTNB = format: physicochemical; conditions: compound:DTNB 1:10, incubation 90 min, absorbance 412 nm
[3] = biological target: T1, matrix metalloproteinase-2 (MMP-2) (Homo sapiens, UniProt P08253); experiment: MMP-2 inhibition assay; format: biochemical
T1 sequence (P08253 110-660): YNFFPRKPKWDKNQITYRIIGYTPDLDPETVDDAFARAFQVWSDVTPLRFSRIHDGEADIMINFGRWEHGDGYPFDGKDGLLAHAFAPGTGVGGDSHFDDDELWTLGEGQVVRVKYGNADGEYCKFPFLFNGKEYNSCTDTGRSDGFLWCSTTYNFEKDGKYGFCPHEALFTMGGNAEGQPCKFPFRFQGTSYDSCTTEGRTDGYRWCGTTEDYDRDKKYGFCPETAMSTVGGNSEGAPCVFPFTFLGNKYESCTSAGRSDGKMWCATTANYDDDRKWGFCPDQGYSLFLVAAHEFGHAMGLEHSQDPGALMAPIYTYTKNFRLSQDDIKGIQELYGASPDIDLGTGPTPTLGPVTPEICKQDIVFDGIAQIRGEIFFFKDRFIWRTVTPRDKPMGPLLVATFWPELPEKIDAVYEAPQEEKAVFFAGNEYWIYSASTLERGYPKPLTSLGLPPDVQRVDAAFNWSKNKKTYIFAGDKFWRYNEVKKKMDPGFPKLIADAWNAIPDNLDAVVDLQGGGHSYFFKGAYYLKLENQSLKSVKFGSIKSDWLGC

Reactivity with L-cysteine methyl ester (13), disulfide formation by HPLC [1] | IC50 ([2]; read-out: IC50 hCAII, ± 95% confidence interval) [µM] | IC50 hCAII ([2]; ± 95% confidence interval) | IC50 ([3]; read-out: IC50 MMP-2, ± 95% confidence interval) [µM] | IC50 [2] [µM] | IC50 [3] [µM] | Compound | Ki (hCAII) [µM] | Percent reactivity (conversion) with DTNB (Reactivity with DTNB)
most stable compounds | > 200 | not active | > 200 | – | – | S=c1[nH]c2ccccc2o1 [Compound 1, benzo[d]oxazole-2-(3H)-thione] | 0.97 | most stable compounds
generate disulfide products with 13 | – | – | – | 19.4 ± 5.15 | > 200 | Oc1ccccc1S [Compound 11, 2-mercaptophenol, reference compound] | 0.63 | essentially quantitative conversion; also recorded: essential quantitative disulfide formation
stable in the presence of 13 | – | – | – | 3.42 ± 0.34 | 76.6 ± 4.26 | S=C1Cc2ccccc2N1 [Compound 5, 2-indolinethione] | – | –
– | – | – | – | – | – | C[C@H](CS)C(=O)N1CCC[C@H]1C(=O)O [Compound 12, captopril] | – | essentially quantitative conversion; also recorded: essential quantitative disulfide formation
